Test results reported in ChEMBL document CHEMBL2046357, “Inhibitors of Dengue virus and West Nile virus proteases based on the aminobenzamide scaffold” (Bioorg Med Chem, 2012).
Activity calls are given as the source filed them. The calls are words filed in the database; no cut-off is given here.

How the values were obtained:
dengue virus type 2 [1] = assay: Inhibition of Dengue virus 2 NS2B-NS3 protease expressed in Escherichia coli Top10F' at 25 uM pre-incubated for 15 mins before addition of Bz-NIe-Lys-Arg-Arg-AMC substrate by spectrofluorometry
Outline: (§1)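 Enzyme (DENV2 protease 25 nM; WNV protease 28 nM) pre-incubated with compound for 15 min at room temperature in 200 mM Tris·HCl pH 9.5, 30% glycerol, with 1% v/v DMSO final. Reaction started with 5 μM substrate. Fluorescence (ex 380/em 460 nm) followed every 90 s for up to 30 min at 37 °C. Percent inhibition calculated against no-compound fluorescence. Aprotinin and DMSO served as controls. Triplicates, averaged.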

West Nile virus [2] = assay: Inhibition of West Nile virus NS2B-NS3 protease expressed in Escherichia coli Top10F' at 25 uM pre-incubated for 15 mins before addition of Bz-NIe-Lys-Arg-Arg-AMC substrate by spectrofluorometry; outline: as §1
West Nile virus [3] = assay: Inhibition of West Nile virus NS2B-NS3 protease expressed in Escherichia coli Top10F' at 10 uM pre-incubated for 15 mins before addition of Bz-NIe-Lys-Arg-Arg-AMC substrate by spectrofluorometry; outline: as §1
dengue virus type 2 [4] = assay: Inhibition of Dengue virus 2 NS2B-NS3 protease expressed in Escherichia coli Top10F' at 10 uM pre-incubated for 15 mins before addition of Bz-NIe-Lys-Arg-Arg-AMC substrate by spectrofluorometry; outline: as §1
West Nile virus [5] = assay: Competitive inhibition of West Nile virus NS2B-NS3 protease expressed in Escherichia coli Top10F' at 1 to 5 uM uM assessed as increase in Km of substrate pre-incubated for 15 mins before addition of Bz-NIe-Lys-Arg-Arg-AMC substrate by spectrofluorometry
Outline: (§2)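 Inhibitor fixed at 0, 1.0, 3.0 or 5.0 μM; substrate varied 0–50 μM. Initial cleavage rates used to derive apparent Km and kcat. Ki taken from secondary plot of Km,app against inhibitor concentration. Duplicates, repeated three times.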

West Nile virus [6] = assay: Competitive inhibition of West Nile virus NS2B-NS3 protease expressed in Escherichia coli Top10F' at 1 to 5 uM uM assessed as reduction in kcat/Km of substrate pre-incubated for 15 mins before addition of Bz-NIe-Lys-Arg-Arg-AMC substrate by spectrofluorometry; outline: as §2
[7] = Inhibition of West Nile virus NS2B-NS3 protease expressed in Escherichia coli Top10F' pre-incubated for 15 mins before addition of Bz-NIe-Lys-Arg-Arg-AMC substrate by spectrofluorometry
Outline: (§3)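 Protease (DENV2 25 nM; WNV 28 nM) pre-incubated with compound for 15 min at room temperature in 200 mM Tris·HCl pH 9.5 with 30% glycerol. Then 5 μM substrate added, and fluorescence (ex 380/em 460 nm) read at 37 °C for up to 30 min.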

[8] = Inhibition of Dengue virus 2 NS2B-NS3 protease expressed in Escherichia coli Top10F' pre-incubated for 15 mins before addition of Bz-NIe-Lys-Arg-Arg-AMC substrate by spectrofluorometry; set-up: species or system dengue virus type 2; outline: as §3
[9] = 25 uM, in the assay text read “at 25 uM” for “at 10 uM”

Row | SMILES | inhibition (dengue virus type 2 [1]) | inhibition (West Nile virus [2]) | inhibition (West Nile virus [3]; [9]) | inhibition (dengue virus type 2 [4]) | inhibition (West Nile virus [5]) | inhibition (West Nile virus [6]) | IC50 [7] [µM] | inhibition (West Nile virus [3]; 10 uM) [%] | IC50 [8] [µM]
1 | O=C(NCc1cn(CSc2ccccc2)nn1)Nc1cccc(C(=O)NCc2ccccc2)c1 | inactive | inactive | inactive | inactive |  |  |  |  | 
2 | O=C(NCc1cn(Cc2ccccc2)nn1)Nc1ccc(C(=O)NCc2ccccc2)cc1 | inactive | inactive | inactive | inactive |  |  |  |  | 
3 | O=C(NCc1cn(Cc2ccccc2)nn1)Nc1ccc(C(=O)Nc2ccccc2)cc1 | inactive | inactive | inactive | inactive |  |  |  |  | 
4 | O=C(NCc1cn(CSc2ccccc2)nn1)Nc1ccc(C(=O)Nc2ccc(Oc3ccccc3)cc2)cc1 | inactive | inactive | inactive | inactive |  |  |  |  | 
5 | O=C(NCc1cn(Cc2ccccc2)nn1)Nc1ccc(C(=O)Nc2cccc(Oc3ccccc3)c2)cc1 | inactive | inactive | inactive | inactive |  |  |  |  | 
6 | O=C(NCc1cn(Cc2ccccc2)nn1)Nc1cccc(C(=O)NCc2ccccc2)c1 | inactive | inactive | inactive | inactive |  |  |  |  | 
7 | O=C(NCc1cn(Cc2ccc(F)cc2)nn1)Nc1ccc(C(=O)Nc2ccc(Oc3ccccc3)cc2)cc1 | 76% | 82.3% |  | 55.3% | Active | Active | 5.51 | 58.8 | 6.82
8 | O=C(NCc1cn(Cc2ccccc2)nn1)Nc1cccc(C(=O)Nc2cccc(Oc3ccccc3)c2)c1 | inactive | inactive | inactive | inactive |  |  |  |  | 
9 | O=C(NCc1cn(CSc2ccccc2)nn1)Nc1cccc(C(=O)NCCc2ccccc2)c1 | inactive | inactive | inactive | inactive |  |  |  |  | 
10 | O=C(NCc1cn(CSc2ccccc2)nn1)Nc1ccc(C(=O)NCCc2ccccc2)cc1 | inactive | inactive | inactive | inactive |  |  |  |  | 
11 | O=C(NCc1cn(CSc2ccccc2)nn1)Nc1cccc(C(=O)Nc2cccc(Oc3ccccc3)c2)c1 | 58.2% | 60.3% |  | 40.3% |  |  |  | 49.3 | 
12 | O=C(NCc1cn(Cc2ccccc2)nn1)Nc1cccc(C(=O)NCCc2ccccc2)c1 | inactive | inactive | inactive | inactive |  |  |  |  | 
13 | O=C(NCc1cn(Cc2ccc(F)cc2)nn1)Nc1ccc(C(=O)NCc2ccco2)cc1 | inactive | inactive | inactive | inactive |  |  |  |  | 
14 | O=C(NCc1cn(Cc2ccccc2)nn1)Nc1ccc(C(=O)NCCN2CCOCC2)cc1 | inactive | inactive | inactive | inactive |  |  |  |  | 
15 | O=C(NCc1cn(Cc2ccccc2)nn1)Nc1ccc(C(=O)NCc2ccco2)cc1 | inactive | inactive | inactive | inactive |  |  |  |  | 
16 | O=C(NCc1cn(CSc2ccccc2)nn1)Nc1ccc(C(=O)Nc2ccccc2)cc1 | inactive | inactive | inactive | inactive |  |  |  |  | 

Results, then the compound that gave them:

Row | inhibition (dengue virus type 2 [1]) | inhibition (West Nile virus [2]) | inhibition (West Nile virus [3]; [9]) | inhibition (dengue virus type 2 [4]) | inhibition (West Nile virus [5]) | inhibition (West Nile virus [6]) | IC50 [7] [µM] | inhibition (West Nile virus [3]; 10 uM) [%] | IC50 [8] [µM] | SMILES
17 | inactive | inactive | inactive | inactive |  |  |  |  |  | O=C(NCc1cn(Cc2ccc(F)cc2)nn1)Nc1ccc(C(=O)NCCc2ccccc2)cc1
18 | inactive | inactive | inactive | inactive |  |  |  |  |  | O=C(NCc1cn(CSc2ccccc2)nn1)Nc1ccc(C(=O)NCCN2CCOCC2)cc1
19 | inactive | inactive | inactive | inactive |  |  |  |  |  | O=C(NCc1cn(Cc2ccc(F)cc2)nn1)Nc1ccc(C(=O)Nc2ccccc2)cc1
20 | inactive | inactive | inactive | inactive |  |  |  |  |  | O=C(NCc1cn(Cc2ccc(F)cc2)nn1)Nc1ccc(C(=O)NCc2ccccc2)cc1
21 | inactive | inactive | inactive | inactive |  |  |  |  |  | O=C(NCc1cn(CSc2ccccc2)nn1)Nc1ccc(C(=O)NCc2ccco2)cc1
22 | inactive | inactive | inactive | inactive |  |  |  |  |  | O=C(NCc1cn(Cc2ccccc2)nn1)Nc1ccc(C(=O)NCCc2ccccc2)cc1
23 | 57% | 60.9% |  | 41.1% |  |  |  | 44.5 |  | O=C(NCc1cn(Cc2ccc(F)cc2)nn1)Nc1ccc(C(=O)Nc2cccc(Oc3ccccc3)c2)cc1
24 | inactive | inactive | inactive | inactive |  |  |  |  |  | O=C(NCc1cn(Cc2ccc(F)cc2)nn1)Nc1ccc(C(=O)NCCN2CCOCC2)cc1
25 | inactive | inactive | inactive | inactive |  |  |  |  |  | O=C(NCc1cn(CSc2ccccc2)nn1)Nc1ccc(C(=O)NCc2ccccc2)cc1
26 | 52.5% | 58% |  | 39.4% |  |  |  | 46.5 |  | O=C(NCc1cn(Cc2ccccc2)nn1)Nc1ccc(C(=O)Nc2ccc(Oc3ccccc3)cc2)cc1
